An excerpt weighted towards active compounds, which were near 6% of everything screened.
PostGolgi ctrl: growth inhibition of yeast control strain, primary screen, counter-screen for post-Golgi transport modulator project | inhibition, % at 10 µM | efflux-deficient yeast background strain, growth absorbance A615, 16 h | actives 5% (n = 98,000)
EphB4 ephrin blk: EphB4-ephrin-B2 interaction antagonists, primary screen, biochemical, TNYL-RAW peptide probe, fluorescence polarization; actives 0.15% (n = 97,000); EphB4 LBD / TNYL-RAW-Alexa532 peptide; inhibition, % at 7 µM;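 active = inhibition above the screen-wide mean inhibition plus 3 SD, cut at about 15% in these data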;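 also: 0% = DMSO wells and 100% = excess unlabeled TNYL-RAW peptide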
PostGolgi yeast: phenotypic screen on post-Golgi transport, primary screen | post-Golgi transport phenotypic cell assay | actives 0.9% (n = 98,000) | inhibition, % at 10 µM;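 also: yeast cells grown in 1536-well plates; yeast grown about 18 h at 30C before absorbance read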
Ecoli tolC: growth inhibitors of E. coli tolC mutant, primary screen, strain BW25113 ΔtolC::kan, 384-well; AID 573, 2007; actives 2.2% (n = 65,000); OD615; growth inhibition, % at 10 µM (by protocol);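 active = growth inhibition at or above a cutoff equal to the mean over every tested compound plus 3 SD, cut at about 60% in these data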;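 also: growth measured after 20 h incubation at 37 °C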
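Signal: optical density read at 615 nm; Assay system: E. coli ΔtolC::kan strain BW25113; Times: 20 h incubation with compound, 37 °C; Dosing: 10 µM final, single dose.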
Ecoli WT expand: growth inhibitors of wild-type E. coli, primary screen, strain BW25113, expanded library, OD600. OD600 absorbance. growth inhibition, % at 100 µM. actives 0.15% (n = 98,000);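 active = growth inhibition above about 50% at one test dose, limit read from the data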;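 also: growth measured after 20 h incubation at 37 °C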
Starred values were filed as active, the others as inactive. Rule as the data show it, unless noted: active = inhibition above about 30%; inactive = the rest.

For CC1CCCC(C)N1c1nnc(NC(=O)c2cc(-c3ccc(Br)cc3)on2)s1 (centres undefined) the results were PostGolgi ctrl 31*, EphB4 ephrin blk 5, PostGolgi yeast 4 and Ecoli WT expand -9.
`Clc1ccc(CON/C=N/c2ncnc3sccc23)cc1` gave PostGolgi ctrl -2, EphB4 ephrin blk 1, PostGolgi yeast 3 and Ecoli WT expand -1.
Screening O=C(c1cc2ccccc2oc1=O)N(Cc1ccccc1)Cc1ccc2c(c1)OCO2 returned EphB4 ephrin blk -1.
CN(C)CC(C)(C)CNS(=O)(=O)c1ccc(Cl)c(Cl)c1 was read as PostGolgi ctrl -3, EphB4 ephrin blk 1, PostGolgi yeast -5 and Ecoli WT expand -9.
Screening CCCCNc1cc(=O)oc2ccccc12 returned PostGolgi ctrl 25, EphB4 ephrin blk 7, PostGolgi yeast 8 and Ecoli WT expand 9.
For COC(=O)c1cn(NC(=O)c2cccc(OC)c2)c(=O)c2ccccc12 the results were PostGolgi ctrl -1, EphB4 ephrin blk 2, PostGolgi yeast 2 and Ecoli WT expand 2.
`O=C(Nc1ccc2c(c1)OCO2)c1cnn2c(C(F)(F)F)cc(-c3ccco3)nc12` gave PostGolgi ctrl 8, EphB4 ephrin blk -1, PostGolgi yeast -6, Ecoli tolC 0 and Ecoli WT expand -16.
Screening Clc1cccc(-c2nc(NCc3cccnc3)c3ccccc3n2)c1 returned PostGolgi ctrl 72*, EphB4 ephrin blk 0, PostGolgi yeast 27 and Ecoli WT expand -7.
O=C(CN1CCN(C(c2ccccc2)c2ccccc2)CC1)NC(=O)NCc1ccco1 was read as PostGolgi ctrl 36*, EphB4 ephrin blk 10, PostGolgi yeast 5, Ecoli tolC 6 and Ecoli WT expand -10.
`CCCn1nc([N+](=O)[O-])c(C(C#N)c2nc3ccccc3s2)c(Cl)c1=O` (centres undefined) gave PostGolgi ctrl 55*, EphB4 ephrin blk -5, PostGolgi yeast 100* and Ecoli WT expand -4.
`Cc1ccc(-c2nnc(SCC(=O)OC(C)C)n2N)cc1` gave PostGolgi ctrl -2, EphB4 ephrin blk 4, PostGolgi yeast -2 and Ecoli WT expand 1.
For Cc1ccc(C(=O)NNC(=O)C2CCCN(c3ncccn3)C2)cc1 (centres undefined) the results were PostGolgi ctrl 1, EphB4 ephrin blk -1, PostGolgi yeast 11 and Ecoli WT expand 2.
O=C(CCC1COc2ccccc2O1)Nc1cccnc1 (centres undefined) was read as PostGolgi ctrl 12, EphB4 ephrin blk -8, PostGolgi yeast -5, Ecoli tolC -4 and Ecoli WT expand 3.
For Cc1ccc2c(c1)N(C(=O)c1ccco1)C(C)(C)c1ssc(=S)c1-2 the results were PostGolgi ctrl 15, EphB4 ephrin blk -2, PostGolgi yeast 1 and Ecoli WT expand -9.
`COc1ccc2c(=O)c3c(=O)n(Cc4ccco4)c(-c4ccco4)nc3oc2c1` gave PostGolgi ctrl 10, EphB4 ephrin blk -2, PostGolgi yeast -2 and Ecoli WT expand -11.
For O=C(NCc1ccc2c(c1)OCO2)c1cccc2c1C(=O)N(C1CCCCC1)C2 the results were PostGolgi ctrl 14, EphB4 ephrin blk 3, PostGolgi yeast 4, Ecoli tolC -3 and Ecoli WT expand -3.
`CCOc1ccc2nc(NC(=O)CSc3nnnn3C3CCCCC3)sc2c1` gave PostGolgi ctrl 42*, EphB4 ephrin blk -2, PostGolgi yeast 16, Ecoli tolC 44 and Ecoli WT expand -5.
For Cc1sc2ncnc(Nc3ccccc3)c2c1C the results were PostGolgi ctrl 33*, EphB4 ephrin blk -4, PostGolgi yeast 3 and Ecoli WT expand 3.
Screening COc1cc(CO)cc(Br)c1OCc1cccnc1 returned PostGolgi ctrl 2, PostGolgi yeast -1, Ecoli tolC -10 and Ecoli WT expand 1.
Screening Cc1cccc2cc(CN(Cc3ccco3)C(=O)NC3CCCCC3)c(=O)[nH]c12 returned PostGolgi ctrl 41*, EphB4 ephrin blk -10, PostGolgi yeast -3, Ecoli tolC 64* and Ecoli WT expand -7.

High-throughput results: PubChem BioAssay, several laboratories
